High-throughput results: PubChem BioAssay, several laboratories
APJ ag = agonists of human APJ apelin receptor | P35414 | activation, % at 20 µM | 330,000 compounds, 0.11% hits | CHO-K1 APJ PathHunter beta-arrestin, luminescence; 0% DMSO wells, 100% apelin;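 active means activation more than six SD over the plate average, tested at 20 µM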
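Assay system – PathHunter CHO-K1 APJ (AGTRL-1) beta-arrestin reporter cells · Compound – one dose, 20 µM compound, 1% DMSO · Timing – compound 90 min 25 °C, reagent 1 h · Measured by – luminescence from split beta-galactosidase complementation, Galacton Star/Emerald II substrate · Measure – beta-arrestin recruitment to APJ as agonist activity, luminescent signal · Benchmarks – DMSO vs Apelin-13 10 nM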
B2AR ag = human beta-2 adrenergic receptor agonism by FAP; 340,000 compounds, 0.43% hits; AID 504454; Am2.2-beta2AR cells, FAP receptor internalization, flow cytometry; response, % (concentration not given with the values); P07550;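 active means response above a set limit, near 3 SD of response in nonfluorescent compounds, cut at about 42% in these data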
Target sequence (P07550 whole entry, looked up): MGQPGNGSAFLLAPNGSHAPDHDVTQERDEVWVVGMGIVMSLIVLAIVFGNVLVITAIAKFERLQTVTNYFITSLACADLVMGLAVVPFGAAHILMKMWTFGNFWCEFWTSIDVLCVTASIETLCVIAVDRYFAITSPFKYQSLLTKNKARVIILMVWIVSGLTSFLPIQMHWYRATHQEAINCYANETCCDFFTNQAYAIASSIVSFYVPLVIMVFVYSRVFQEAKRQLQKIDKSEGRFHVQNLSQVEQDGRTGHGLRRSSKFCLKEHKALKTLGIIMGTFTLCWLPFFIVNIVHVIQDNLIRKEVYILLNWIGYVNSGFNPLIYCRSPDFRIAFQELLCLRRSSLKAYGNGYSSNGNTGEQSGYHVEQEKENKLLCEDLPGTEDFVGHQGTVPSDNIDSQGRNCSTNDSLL
CXCR6 inh = CXCR6 (human) receptor inhibition; O00574; CHO-K1 PathHunter CXCR6 beta-arrestin, luminescence; inhibition, % at 20 µM; 360,000 compounds, 0.36% hits; in the data active means inhibition above about 34%, passing the limit was not always enough;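 further: antagonist mode with CXCL16 agonist at 10 nM final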
CCR6 antagonist = blocks CCL20-driven beta-arrestin recruitment at human CCR6. inhibition, % at 20 µM. CHO-K1 CCR6 PathHunter beta-arrestin, luminescence, CCL20-stimulated. 340,000 compounds, 0.49% hits. P51684;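 active means compounds whose inhibition of the agonist-driven luminescence signal at 20 µM reaches about 50%, limit read from the data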;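 further: cells stimulated with CCL20 at 14 nM final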
APJ antagonist = antagonists of human APJ apelin receptor; P35414; CHO-K1 APJ beta-arrestin complementation, luminescence; inhibition, % at 20 µM; 330,000 compounds, 0.32% hits; AID 2521;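 active means inhibition above about 40% at 20 µM, limit read from the data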;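 further: cells challenged with 10 nM apelin-13 agonist together with compound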
PfGluPho inh = PfG6PD (Plasmodium falciparum) enzyme inhibition; PfGluPho enzyme, NADPH resazurin-diaphorase fluorescence; inhibition, % at 20 µM; 350,000 compounds, 0.78% hits; AID 504690;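 active means inhibition reaching at least a set limit at 20 µM in the primary screen, cut at about 59% in these data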
Of the large screens only hits and unclear results are named; the others gave an inactive call. Shown are actives, neighbours in structure and some others; about 1.7% of the full set was active somewhere.

O=[N+]([O-])c1ccc(N2CCCCCC2)c2ncccc12	none
Cc1cc(/C=C2\C(=O)NC(=S)N(C)C2=O)c(C)n1C1CCCCC1	none
Cc1cc(C)cc(N2C(=O)NC(=O)/C(=C\C=C\c3ccco3)C2=O)c1	B2AR ag 58.5 (no result: APJ ag, APJ antagonist)
Cn1cccc1/C=C1\C(=O)NC(=O)N(Cc2ccccc2)C1=O	none
O=c1[nH]c2ccccc2n1C1CCN(C(c2ccccc2OC(F)(F)F)c2nnnn2-c2ccc3c(c2)OCCO3)CC1 (stereo not given)	none (no result: APJ ag, B2AR ag, CCR6 antagonist, APJ antagonist, PfGluPho inh)
CCc1ccc(N2C(=O)NC(=O)/C(=C\C=C\c3ccco3)C2=O)cc1	B2AR ag 70.5
C=C(COC(=O)CCC(=O)O)CC1CC(O)[C@]2(C)OC3CC4OC5C[C@]6(C)O[C@]7(C)CCC8OC9C[C@]%10(C)OC%11C(C)=CC(=O)OC%11CC%10OC9C[C@@H](C)C8OC7CC6O[C@]5(C)C/C=C\C4OC3CC2O1 (stereo not given in full)	none
CC(=O)N1Cc2cnnn2-c2ccccc2C1(C)C#N (stereo not given)	none (no result: APJ ag, APJ antagonist)
CC(=O)O/C(=C1\CC2C3CC=C4CC(OC(C)=O)CCC4(C)C3CCC2(C)C1=O)C(F)(F)F (stereo not given)	CXCR6 inh 62.2, CCR6 antagonist 82.6 (no result: APJ ag, APJ antagonist)
CC(C)c1ccc(N2C(=O)NC(=O)/C(=C/C=C/c3ccco3)C2=O)cc1	none (no result: APJ ag, APJ antagonist)
Cc1ccc(-c2cc(-c3ccc(C)cc3)[n+](-c3ccccc3)c(-c3ccc(C)cc3)c2)cc1	B2AR ag 44.0
Cc1ccc(N2C(=O)NC(=O)/C(=C/C=C/c3ccco3)C2=O)cc1	B2AR ag 83.0, CCR6 antagonist 53.2
CCOC(=O)[C@]12Cc3ccc4ccccc4c3[C@H]1N(Cc1ccccc1)C(=O)c1ccccc12	none (no result: APJ ag, B2AR ag, CCR6 antagonist, APJ antagonist, PfGluPho inh)
CCCCn1c(NC(=O)c2ccc(Br)o2)c(C(=O)OCC)c2nc3ccccc3nc21	APJ antagonist 62.8
O=C1NC(=O)N(c2ccccc2)C(=O)/C1=C\c1ccc([N+](=O)[O-])s1	PfGluPho inh 80.9 (no result: CXCR6 inh)
Fc1cccc(-c2ccc3c(c2)CN(C(=S)NCCc2ccccc2)Cc2cnnn2-3)c1	none (no result: APJ ag, B2AR ag, CCR6 antagonist, APJ antagonist, PfGluPho inh)
O=C1NC(=O)N(c2ccccc2)C(=O)/C1=C\C=C\c1ccccc1	CXCR6 inh 52.7
CN(C)C(=S)SSC(=S)N(C)C	PfGluPho inh 95.0 (no result: APJ ag, APJ antagonist)
CC(=O)O[C@H]1CC[C@@]2(C)C(=CC[C@@H]3[C@@H]2CC[C@]2(C)C(=O)CC[C@@H]32)C1	none
C=C1C(=O)OC2CC3(C)OC3C3OC3C3=CC(OC3=O)C12 (stereo not given)	none (no result: APJ ag, B2AR ag, CCR6 antagonist, APJ antagonist, PfGluPho inh)
C=C(C)[C@@]12OC3(c4ccccc4)O[C@@H]1C1[C@@H]4O[C@]4(CO)[C@@H](O)[C@]4(O)C(=O)C(C)=C[C@H]4[C@@]1(O3)[C@H](C)[C@H]2OC(=O)/C=C/C=C/c1ccccc1 (stereo not given in full)	B2AR ag 111.6
COc1ccc(OC)c(N2C(=O)NC(=O)/C(=C\c3ccc([N+](=O)[O-])s3)C2=O)c1	none
O=C1NC(=O)N(Cc2ccccc2)C(=O)/C1=C\c1ccco1	B2AR ag 57.6
CN1C(=O)/C(=C\c2ccc(Br)s2)C(=O)NC1=S	PfGluPho inh 60.4 (no result: APJ ag, APJ antagonist)
COC(=O)C1=C(c2ccc(OCc3ccccc3)cc2)C[C@@H]2CC[C@H]1N2C(=O)NCc1ccc(F)cc1	none (no result: APJ ag, B2AR ag, CCR6 antagonist, APJ antagonist)
O=C1NC(=O)N(Cc2ccc(F)cc2)C(=O)/C1=C\C=C\c1ccco1	B2AR ag 48.4
Clc1cccc(N2Cc3cc(-c4ccccc4)ccc3-n3nncc3C2)c1	none (no result: APJ ag, B2AR ag, CCR6 antagonist, APJ antagonist, PfGluPho inh)
CCOc1ccc(N2C(=O)/C(=C/c3ccco3)C(=O)NC2=S)cc1	CXCR6 inh 58.0, CCR6 antagonist 78.6
C/C(=N\NC(=O)c1ccncc1)c1c(O)[nH]c(=O)[nH]c1=O	none (no result: B2AR ag, CXCR6 inh)
CCOP1(=S)Oc2cc3c(cc2C(C(=O)OC)(C(F)(F)F)O1)OCO3 (stereo not given)	PfGluPho inh 64.0
CN1C(=O)NC(=O)/C(=C/c2ccc([N+](=O)[O-])s2)C1=O	PfGluPho inh 81.5
Cn1ncnc2c(=O)n(C)c(=O)nc1-2	B2AR ag 53.1, PfGluPho inh 122.1
CCc1ccccc1N1C(=O)NC(=O)/C(=C\c2cc(C)n(C)c2C)C1=O	B2AR ag 60.8
